Laboratory results as given in article PMC9352467 (Neoplasia (New York, N.Y.), 2022).
Marks after values point to notes of the source that are not given here.

Key:
[1] = tested on: HCT-116 and RKO cells; assay: Western blotting of neddylation, CRLs substrates and DNA damage markers; format: cell-based, Human; settings: 24 h
Summary of the method: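 HCT-116 and RKO cells were treated with test compound or a reference NAE inhibitor; DNA damage markers (γH2AX, p-Chk1 Ser317, p-Chk2 T68) were read after 24 h. Lysis was in SDS buffer (50 mM Tris-HCl pH 6.8, 2% SDS, 100 mM DTT) with 10 min boiling. Lysates were run on 10% gels at 150 V for 1 h, blocked in 5% milk/TBST, and probed with primaries at 1:1000 and HRP secondaries. Three repeats.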

[2] = tested on: THP-1; assay: Cell viability assay; format: cell-based; settings: Homo sapiens, THP-1, 72 h, read-out: IC50 (mean ± SD)
[3] = tested on: MV-4-11; assay: Cell viability assay; format: cell-based; settings: Homo sapiens, MV4-11, 72 h, read-out: IC50 (mean ± SD)
[4] = tested on: Jurkat, Clone E6-1; assay: Cell viability assay; format: cell-based; settings: Homo sapiens, 72 h, read-out: IC50 (mean ± SD)
[5] = tested on: NOMO-1; assay: Cell viability assay; format: cell-based; settings: Homo sapiens, NOMO-1, 72 h, read-out: IC50 (mean ± SD)
[6] = tested on: KG-1; assay: Cell viability assay; format: cell-based; settings: Homo sapiens, KG-1, 72 h, read-out: IC50 (mean ± SD)
[7] = tested on: SW48; assay: Cell viability assay; format: cell-based; settings: Homo sapiens, SW48, 72 h, read-out: IC50 (mean ± SD)
[8] = tested on: COLO 205; assay: Cell viability assay; format: cell-based; settings: Homo sapiens, COLO 205, 72 h, read-out: IC50 (mean ± SD)
[9] = tested on: HCT-116; assay: Cell viability assay; format: cell-based, Human
[10] = tested on: HT-29; assay: Cell viability assay; format: cell-based; settings: Homo sapiens, HT-29, 72 h, read-out: IC50 (mean ± SD)
[11] = tested on: RKO; assay: Cell viability assay; format: cell-based, Human
[12] = tested on: HCT 15; assay: Cell viability assay; format: cell-based; settings: Homo sapiens, HCT-15, 72 h, read-out: IC50 (mean ± SD)
[13] = tested on: SW480; assay: Cell viability assay; format: cell-based; settings: Homo sapiens, SW480, 72 h, read-out: IC50 (mean ± SD)
[14] = tested on: SW620; assay: Cell viability assay; format: cell-based; settings: Homo sapiens, SW-620, 72 h, read-out: IC50 (mean ± SD)
[15] = tested on: Capan-1; assay: Cell viability assay; format: cell-based; settings: Homo sapiens, CAPAN-1, 72 h, read-out: IC50 (mean ± SD)
[16] = tested on: MIA PaCa-2; assay: Cell viability assay; format: cell-based; settings: Homo sapiens, MIA PaCa-2, 72 h, read-out: IC50 (mean ± SD)
[17] = tested on: SUIT-2; assay: Cell viability assay; format: cell-based; settings: Homo sapiens, SUIT-2, 72 h, read-out: IC50 (mean ± SD)
[18] = tested on: Panc 02.03; assay: Cell viability assay; format: cell-based; settings: Homo sapiens, Panc 02.03, 72 h, read-out: IC50 (mean ± SD)
[19] = tested on: HGC-27; assay: Cell viability assay; format: cell-based; settings: Homo sapiens, HGC-27, 72 h, read-out: IC50 (mean ± SD)
[20] = tested on: NCI-N87; assay: Cell viability assay; format: cell-based; settings: Homo sapiens, NCI-N87, 72 h, read-out: IC50 (mean ± SD)
[21] = tested on: DU 145; assay: Cell viability assay; format: cell-based; settings: Homo sapiens, DU-145, 72 h, read-out: IC50 (mean ± SD)
[22] = tested on: LNCaP; assay: Cell viability assay; format: cell-based; settings: Homo sapiens, 72 h, read-out: IC50 (mean ± SD)
[23] = tested on: PC-3; assay: Cell viability assay; format: cell-based; settings: Homo sapiens, PC-3, 72 h, read-out: IC50 (mean ± SD)
[24] = tested on: TOV-112D; assay: Cell viability assay; format: cell-based; settings: Homo sapiens, TOV112D, 72 h, read-out: IC50 (mean ± SD)
[25] = tested on: OVCAR-8; assay: Cell viability assay; format: cell-based; settings: Homo sapiens, OVCAR-8, 72 h, read-out: IC50 (mean ± SD)
[26] = tested on: CHL-1; assay: Cell viability assay; format: cell-based; settings: Homo sapiens, CHL-1, 72 h, read-out: IC50 (mean ± SD)
[27] = tested on: G-361; assay: Cell viability assay; format: cell-based; settings: Homo sapiens, G-361, 72 h, read-out: IC50 (mean ± SD)
[28] = tested on: NCI-H226; assay: Cell viability assay; format: cell-based; settings: Homo sapiens, NCI-H226, 72 h, read-out: IC50 (mean ± SD)
[29] = tested on: panel of 28 human cancer cell lines; assay: Cell viability assay, whole panel; format: cell-based; settings: 72 h, read-out: Average IC50 over the cell line panel
[30] = Plasma pharmacokinetic studies; format: in vivo, Sprague-Dawley (SD) rats; settings: male, Sprague-Dawley, rat, 3 mg/kg
Summary of the method: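 Male Sprague-Dawley rats (200–250 g) were fasted 12 h and dosed with test compound or reference at 1 mg/kg i.v. or 3 mg/kg p.o. The i.v. vehicle was DMSO/EtOH/PEG300/NaCl (5/5/40/50); the p.o. vehicle was DMSO/0.5% HPMC (5/95). Blood was sampled over time and assayed by LC/MS/MS. Three animals per time point; non-compartmental analysis.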

[31] = 1 mg/kg i.v.; SD rats plasma; ref [25]; cited from earlier work

NS(=O)(=O)OC[C@@H]1C[C@@H](n2ccc3c(N[C@H]4CCc5ccccc54)ncnc32)C[C@@H]1O [MLN4924]
DNA damage (γH2AX levels) [1]: accumulation of DNA double-strand breaks | IC50 [2]: 60.1 ± 32.2 nM | IC50 [3]: 121 ± 1.79 nM | IC50 [4]: 284 ± 95.6 nM | IC50 [5]: 627 ± 77.8 nM | IC50 [6]: 936 ± 258 nM | IC50 [7]: 79.5 ± 23.1 nM | IC50 [8]: 54.2 ± 2.47 nM | IC50 ([9]; Homo sapiens, HCT-116, 72 h, read-out: IC50 (mean ± SD)): 60.8 ± 11.7 nM | IC50 [10]: 296 ± 32.3 nM | IC50 ([11]; Homo sapiens, 72 h, read-out: IC50 (mean ± SD)): 150 ± 26.4 nM | IC50 [12]: 294 ± 80.3 nM | IC50 [13]: 1090 ± 91.7 nM | IC50 [14]: 5550 ± 2370 nM | IC50 [15]: 96.5 ± 10.1 nM | IC50 [16]: 109 ± 16.1 nM | IC50 [17]: 204 ± 29.1 nM | IC50 [18]: 356 ± 39.1 nM | IC50 [19]: 98.5 ± 28.3 nM | IC50 [20]: 865 ± 77.5 nM | IC50 [21]: 86.5 ± 15.1 nM | IC50 [22]: 52.5 ± 13.4 nM | IC50 [23]: 2430 ± 1050 nM | IC50 [24]: 229 ± 104 nM | IC50 [25]: 541 ± 64.2 nM | IC50 [26]: 320 ± 122 nM | IC50 [27]: 1430 ± 684 nM | IC50 [28]: 1040 ± 624 nM | IC50 [29]: 647 nM | bioavailability ([30]; oral): 12.4% | AUC(0-t) ([30]; po): 208 ng·h/mL | Cmax ([30]; po): 64 ng/mL | Tmax ([30]; po): 0.92 h | half-life ([30]; po): 5.5 h | AUClast [31]: 560^a ng*h/mL | CL [31]: 29.70^a mL/min/kg | T1/2 [31]: 0.71^a h | Vss_obs [31]: 1783^a mL/kg

CCOc1cccc(F)c1C#Cc1cn([C@@H]2O[C@H](CNS(N)(=O)=O)[C@@H](O)[C@H]2O)c2ncnc(N)c12 [TAS4464]
sensitivity of cell proliferation ([9]; HCT-116, Supplemental Figure 1b): profoundly sensitive | sensitivity of cell proliferation ([11]; Supplemental Figure 1b): profoundly sensitive
